From PubChem BioAssay AID493093 (Broad Institute, 2011)
Calls of active or inactive are those of the source.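 Rule for the calls: active = compounds lowering viability with an AC50 at or under ten times their top valid dose; inconclusive = flat curve with 30 to 70% viability loss, or poor fit; inactive = flat near zero, weak potency, or rising signal.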

Tested on: not listed separately
Experiment: cytotoxicity toward BJeHLT cells – cell-based, dry powder, set 2, counter-screen for Ras selective lethality project, dose response (AID 493093)
Conditions: BJeHLT fibroblasts viability, Alamar Blue fluorescence, 48 h; at 48 µM (top of the series)
How it was run: (§1)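 Test system: BJeHLT fibroblasts, BJ cells transformed with hTERT, SV40 LT and ST; input: 1000 cells per well; incubation: 48 h exposure, 37 °C, 5% CO2, ~16 h Alamar Blue; signal: Alamar Blue fluorescence, 544/590 nm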

With `Cc1onc(C(=O)N2CCN(C(c3ccccc3)c3ccccc3)CC2)c1N` as the compound, how does the activity change, negative = loss of viability read?
Its activity change, negative = loss of viability is -0.577% (inactive).

With `O=[N+]([O-])c1ccc(CN2CCN(C(c3ccccc3)c3ccccc3)CC2)o1` as the compound, how does the activity change, negative = loss of viability read?
The activity change, negative = loss of viability was -7.38% (inactive).

With `Cc1oc(C)c(C(=O)N2CCN(C(c3ccccc3)c3ccccc3)CC2)c1C` as the compound, how does the activity change, negative = loss of viability read?
The activity change, negative = loss of viability was 19.3% (inactive).

Which activity change, negative = loss of viability does the source give for `Cc1onc(C(=O)N2CCN(C(c3ccccc3)c3ccccc3)CC2)c1NS(C)(=O)=O` here?
Its activity change, negative = loss of viability is 7.7% (inactive).

Which activity change, negative = loss of viability does the source give for `CC(=O)Nc1c(C(=O)N2CCN(C(c3ccccc3)c3ccccc3)CC2)noc1C` here?
Its activity change, negative = loss of viability is 8.25% (inactive).

For `Cc1onc(C(=O)N2CCN(C(c3ccccc3)c3ccccc3)CC2)c1Br`, which activity change, negative = loss of viability is on record?
The activity change, negative = loss of viability was 15.1% (inactive).

With `Cc1onc(C(=O)N2CCN(C(c3ccccc3)c3ccccc3)CC2)c1C` as the compound, how does the activity change, negative = loss of viability read?
Its activity change, negative = loss of viability is 18.4% (inactive).

For `Cc1onc(C(=O)NCCNC(c2ccccc2)c2ccccc2)c1[N+](=O)[O-]`, which activity change, negative = loss of viability is on record?
The activity change, negative = loss of viability was -11.4% (inactive).

Which activity change, negative = loss of viability does the source give for `Cc1onc(C(=O)N2CCN(C(c3ccncc3)c3ccncc3)CC2)c1[N+](=O)[O-]` here?
The activity change, negative = loss of viability was -2.93% (inactive).

With `O=C(c1noc2ccccc12)N1CCN(C(c2ccccc2)c2ccccc2)CC1` as the compound, how does the activity change, negative = loss of viability read?
Its activity change, negative = loss of viability is 15.4% (inactive).

Which activity change, negative = loss of viability does the source give for `CC(C)c1onc(C(=O)N2CCN(C(c3ccccc3)c3ccccc3)CC2)c1[N+](=O)[O-]` here?
The activity change, negative = loss of viability was 10% (inactive).

For `Cc1ccc(C(=O)N2CCN(C(c3ccccc3)c3ccccc3)CC2)c([N+](=O)[O-])c1`, which activity change, negative = loss of viability is on record?
Its activity change, negative = loss of viability is 13% (inactive).

Same assay, conditions: BJeHLT fibroblasts viability, Alamar Blue fluorescence, 48 h; at 68 µM (top of the series)

For `Cc1onc(C(=O)N2CCOCC2)c1[N+](=O)[O-]`, which activity change, negative = loss of viability is on record?
The activity change, negative = loss of viability was 1.06% (inactive).

With `Cc1onc(C(=O)NCc2ccc(F)cc2)c1[N+](=O)[O-]` as the compound, how does the activity change, negative = loss of viability read?
Its activity change, negative = loss of viability is 10.9% (inactive).

For `COc1ccccc1N1CCN(C(=O)c2noc(C)c2[N+](=O)[O-])CC1`, which activity change, negative = loss of viability is on record?
The activity change, negative = loss of viability was 7.12% (inactive).

Which activity change, negative = loss of viability does the source give for `CCOC(=O)N1CCN(C(=O)c2noc(C)c2[N+](=O)[O-])CC1` here?
Its activity change, negative = loss of viability is 6.37% (inactive).

With `Cc1onc(C(=O)N2CCN(Cc3ccccc3)CC2)c1[N+](=O)[O-]` as the compound, how does the activity change, negative = loss of viability read?
Its activity change, negative = loss of viability is 4.74% (inactive).

For `Cc1cc(C(=O)N2CCN(Cc3ccccc3)CC2)no1`, which activity change, negative = loss of viability is on record?
The activity change, negative = loss of viability was 1.07% (inactive).

Tested on: BJeHLT fibroblasts viability, Alamar Blue fluorescence, 48 h
Experiment: as above
Conditions: not given
How it was run: as §1

With `Cc1onc(C(=O)N2CCN(C(c3ccccn3)c3ccccn3)CC2)c1[N+](=O)[O-]` as the compound, how does the AC50 read?
Its AC50 is > 47.6 µM (inactive).

Which AC50 does the source give for `Cc1onc(C(=O)N2CCN(C(c3ccc(Cl)cc3)c3ccc(Cl)cc3)CC2)c1[N+](=O)[O-]` here?
Its AC50 is 0.272 µM.

Which AC50 does the source give for `Cc1onc(C(=O)N2CCN(C(c3ccccc3)c3ccccc3)CC2)c1[N+](=O)[O-]` here?
The AC50 was 4.97 µM.

Which AC50 does the source give for `Cc1onc(C(=O)N2CCN(C(c3ccccc3)c3ccc(Cl)cc3)CC2)c1[N+](=O)[O-]` (stereo not given) here?
The AC50 was 0.51 µM.

Which AC50 does the source give for `O=C(c1ccc([N+](=O)[O-])o1)N1CCN(C(c2ccc(F)cc2)c2ccc(F)cc2)CC1` here?
Its AC50 is 12.1 µM.

Which AC50 does the source give for `O=C(c1ccc([N+](=O)[O-])o1)N1CCN(C(c2ccccc2)c2ccccc2)CC1` here?
The AC50 was 18.9 µM.

For `Cc1onc(C(=O)N2CCCN(C(c3ccccc3)c3ccccc3)CC2)c1[N+](=O)[O-]`, which AC50 is on record?
The AC50 was 2.79 µM.

Which AC50 does the source give for `O=C(c1ccc([N+](=O)[O-])o1)N1CCCN(C(c2ccccc2)c2ccccc2)CC1` here?
The AC50 was 46.2 µM.

With `O=C(NCCNC(c1ccccc1)c1ccccc1)c1ccc([N+](=O)[O-])o1` as the compound, how does the AC50 read?
The AC50 was 3.35 µM.

For `COc1ccc(C(c2ccc(OC)cc2)N2CCN(C(=O)c3ccc([N+](=O)[O-])o3)CC2)cc1`, which AC50 is on record?
Its AC50 is 6.85 µM.

With `Cc1onc(C(=O)N2CCN(C(c3ccc(F)cc3)c3ccc(F)cc3)CC2)c1[N+](=O)[O-]` as the compound, how does the AC50 read?
The AC50 was 0.757 µM.

With `COc1ccc(C(c2ccc(OC)cc2)N2CCN(C(=O)c3noc(C)c3[N+](=O)[O-])CC2)cc1` as the compound, how does the AC50 read?
Its AC50 is 5.32 µM.
